B1: tRNA (parent)
chain: GUUCCGUUGGCGUAAUGGUAACGCGUCUCCCUCCUAAGGAGAAGACUGCGGGUUCGAGUCCCGUACGGAACG

Variants of: B1
Assay: yeast fitness, log relative to wild type (ln ratio); higher = fitter; tRNA-Arg(CCU), competitive growth, 37 C, 1 M NaCl
Method in brief: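 Variants were counted by 125 bp paired-end Illumina sequencing after pools of a combinatorial tRNA-Arg(CCU) library, held on a HIS3 centromeric plasmid in BY4742 lacking the chromosomal gene, grew ~6.5 generations (~26.5 h) in SC-HIS 1M NaCl at 37 °C. Each genotype's fitness is the natural log of its generations relative to the wild type's. Generations were OD-scaled log2 output/input frequencies, inverse-variance weighted over replicates.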

| Variant | yeast fitness (ln) |
| --- | --- |
| U2C G6A C46U A70G | 0.00625 |
| U2G G6A C27U A43C C46U C66A | -0.189 |
| G1A C27U A43C C66U A69G A70G C71U | -0.371 |
| G1A U2G G6U C27U A43C | -0.3 |
| G1A U2G G6U A43C C46U C66U A69G A70G C71U | -0.371 |
| U2G G6A C27U C66U A69G A70U C71U | -0.4 |
| U2C G6U C27U A43C C46U C66U | -0.0875 |
| G1A U2G G6U C27U C46U C66U A69G A70G | -0.308 |
| G1A U2G G6U C27U C46U C66U A69G A70U | -0.339 |
| G1A U2G G6A A43C C66A A70U | -0.216 |
| G6U C66A A69G A70G | -0.0205 |
| U2G G6U C27U A69G A70G C71U | -0.363 |
| U2G C27U C66A A70G | -0.128 |
| G1A U2C G6U C46U C66A C71U | -0.0738 |
| U2C C27U A70U C71U | -0.104 |
| G6A A43C | -0.0714 |
| U2C A43C | -0.0265 |
| G6A A69G A70G C71U | -0.263 |
| G6U A43C C46U C71U | -0.193 |
| G1A U2G G6A C27U A43C C46U C66U C71U | -0.29 |
| G1A G6U C46U C66U A70U | -0.153 |

| Variant | yeast fitness (ln) |
| --- | --- |
| U2G C46U C66A C71U | -0.0426 |
| G1A U2G C66U A69G A70U C71U | -0.435 |
| G6U C66U A69G C71U | -0.374 |
| C27U C46U A69G A70G | -0.0578 |
| G1A U2G G6U C27U C46U C66U A69G C71U | -0.434 |
| G1A U2G A43C C46U A69G A70U C71U | -0.29 |
| G6U C46U C66U C71U | -0.183 |
| G1A U2G G6A C27U C66U C71U | -0.344 |
| G1A C27U A43C C46U C66A A70U C71U | -0.359 |
| U2C G6A C27U C46U C66A A69G A70U C71U | -0.384 |
| G1A U2G C46U C66A A69G A70U C71U | -0.385 |
| G1A A43C C66A C71U | -0.275 |
| G6A A43C C66U A69G A70G C71U | -0.261 |
| G1A U2G C27U A43C C46U C66U A69G C71U | -0.383 |
| U2G G6U C27U A69G C71U | -0.286 |
| U2G G6A A43C A70G | -0.0939 |
| U2C A43C A70U C71U | -0.102 |
| G6A C66U A70U | -0.0184 |
| U2C G6U C27U C46U A69G A70G C71U | -0.244 |
| G1A U2C C27U A70G | -0.0624 |
| G1A U2G A43C C66U C71U | -0.257 |

| Variant | yeast fitness (ln) |
| --- | --- |
| G1A G6A C27U A69G A70U | -0.353 |
| G6U C27U A43C C66A A69G C71U | -0.333 |
| G1A U2G G6U C27U A43C C66U A70U | -0.47 |
| U2C G6A C27U C71U | -0.212 |
| U2G G6U A43C C66U A70G C71U | -0.397 |
| U2C C66U A69G A70G | -0.0264 |
| G1A U2C G6A C27U | -0.0466 |
| U2C G6U C27U A43C C46U C66A A69G A70G C71U | -0.0738 |
| U2C C27U A43C C66A A69G A70U C71U | -0.443 |
| G1A U2C G6U A70U | -0.00843 |
| G1A U2G G6U C27U A43C C46U C66U A70U C71U | -0.647 |
| U2G G6U C27U A43C C46U A70U | -0.156 |
| G1A U2C C27U A43C C46U C66U | -0.161 |
| U2G C27U A43C C46U A69G A70G C71U | -0.132 |
| G1A C27U C46U C66U C71U | -0.454 |
| G1A U2C A43C C46U A70U C71U | -0.0746 |
| G6A C27U A69G A70G | -0.12 |
| G1A G6U C27U A43C A70U C71U | -0.341 |
| U2C G6U C27U C66A A70G C71U | -0.0263 |
| G1A C27U A69G | -0.295 |
| G1A U2G C27U C46U C66A A70U C71U | -0.185 |

| Variant | yeast fitness (ln) |
| --- | --- |
| G1A G6A C27U C66U C71U | -0.0761 |
| G1A C27U C46U C66A A69G C71U | -0.168 |
| G1A C46U | -0.0224 |
| G1A U2G G6U C27U A43C C46U | -0.363 |
| G6A C27U A43C A69G C71U | -0.353 |
| G1A G6A C27U C46U C66U A69G C71U | -0.132 |
| G6U C46U A70U C71U | -0.189 |
| C27U A43C A69G A70U | -0.204 |
| C27U A43C A69G A70G | -0.235 |
| G6A A43C C66A A70U C71U | -0.395 |
| U2G G6A A43C C46U C66A | -0.141 |
| G1A G6A A43C C46U A69G A70U | -0.283 |
| G6U A43C A69G A70G | -0.371 |
| G1A U2G G6U C46U C66U A70U | -0.184 |
| G1A C27U A43C C46U C66U A70U | -0.173 |
| G1A U2G G6U C27U A43C C46U C66A A70G C71U | -0.369 |
| G1A C27U A43C C46U C66U C71U | -0.219 |
| G1A U2C C66U A69G A70G C71U | -0.055 |
| G1A G6U C46U C66A A69G C71U | -0.041 |
| G1A U2G G6A C66U A70G | -0.142 |

Reference: the RNAGym collection of RNA variant scans (doi:10.1038/s41586-018-0170-7)
